Screening results from PubChem BioAssay.
Myeloid diff MLP: induction of myeloid progenitor differentiation, primary screen, cell-based, flow cytometry, MLPCN library. ER-HoxA9 myeloid progenitors, lysozyme-GFP differentiation. calls only at 10 µM. 360,000 tested, 1% active. AID 624256, 2012;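 active means normalized GFP-positive differentiation at or above the plate's own cutoff, the solvent-only control mean plus 3 SD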;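 further: cells exposed to compound for four days before flow analysis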
DSG3 Ab inh: inhibitors of pemphigus antibody binding to DSG3, primary screen, biochemical, bead-based, flow cytometry, scFv-GFP; AID 588358, 2011; DSG3-coupled beads, scFv-anti-DSG3-GFP binding; stronger effect = lower value; binding (percent of control), % at 10 µM; Desmoglein-3 (Homo sapiens), P32926; 310,000 tested, 0.48% active;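 active means binding more than 3 SD below its plate's average and above zero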;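 further: hits lower antibody fragment binding to DSG3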
Target sequence (P32926 whole entry, looked up, the tested form may be a part): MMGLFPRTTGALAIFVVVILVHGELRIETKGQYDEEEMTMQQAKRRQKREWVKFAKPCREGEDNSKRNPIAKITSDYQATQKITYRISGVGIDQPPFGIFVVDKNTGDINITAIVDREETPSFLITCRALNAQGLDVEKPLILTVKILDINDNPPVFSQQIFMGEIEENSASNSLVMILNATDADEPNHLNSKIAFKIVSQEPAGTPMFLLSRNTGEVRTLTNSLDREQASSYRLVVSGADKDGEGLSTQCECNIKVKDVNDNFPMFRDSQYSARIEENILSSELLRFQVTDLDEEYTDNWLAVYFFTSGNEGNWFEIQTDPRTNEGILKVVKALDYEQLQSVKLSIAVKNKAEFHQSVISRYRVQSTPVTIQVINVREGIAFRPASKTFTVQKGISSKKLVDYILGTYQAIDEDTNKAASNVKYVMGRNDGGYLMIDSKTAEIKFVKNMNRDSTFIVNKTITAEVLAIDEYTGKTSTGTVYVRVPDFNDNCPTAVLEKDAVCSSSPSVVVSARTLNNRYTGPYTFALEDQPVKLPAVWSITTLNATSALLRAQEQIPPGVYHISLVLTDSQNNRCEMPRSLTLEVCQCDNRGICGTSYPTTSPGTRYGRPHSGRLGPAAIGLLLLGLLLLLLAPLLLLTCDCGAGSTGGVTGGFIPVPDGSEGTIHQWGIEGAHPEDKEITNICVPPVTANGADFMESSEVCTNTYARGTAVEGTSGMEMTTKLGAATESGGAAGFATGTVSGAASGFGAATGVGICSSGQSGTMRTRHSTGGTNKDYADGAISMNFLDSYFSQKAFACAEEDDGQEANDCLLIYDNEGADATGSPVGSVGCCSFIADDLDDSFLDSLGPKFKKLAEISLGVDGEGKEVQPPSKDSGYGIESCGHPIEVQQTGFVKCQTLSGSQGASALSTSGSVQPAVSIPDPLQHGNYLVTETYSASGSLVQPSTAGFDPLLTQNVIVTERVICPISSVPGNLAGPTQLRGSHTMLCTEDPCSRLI
T cell HTS: modulators of CD8 T cell-vesicle binding, primary screen, mouse 2C CD8+ T cells, flow cytometry | response (vesicle binding), % at 7 µM | 2C CD8+ T cell-vesicle binding; stronger effect = lower value | AID 2052, 2009 | 330,000 tested, 0.068% active;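 active means response, share of CD8 T cells binding vesicles, and their 90th percentile fluorescence all below set limits, cut at about 80% in these data, passing the limit was not always enough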;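 further: values below 100% mean blocked vesicle binding to the CD8+ T cells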
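Assay system: 2C TCR transgenic mouse naive CD8+ T cells, MACS-purified | Read-out: CD8+ gate FL2 mean fluorescence as % of same-row positive control | Signal: High-throughput flow cytometry with anti-B7-1 and anti-CD8 staining | Timing: Binding step 1.5 h, 37 °C, antibody labelling 20 min, ice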
Vif inh: HIV Vif self-association inhibitors, primary screen, imaging, HEK293T, single point | HEK293T cells, Vif self-association by quenched fluorescence, 24 h | inhibition, % at 7.49 µM | 340,000 tested, 0.35% active; in the data active means inhibition above about 50%, passing the limit was not always enough
Myeloid diff CP1: inducers of myeloid progenitor differentiation, confirmation, cell-based, GFP/Mac1 flow cytometry, cherry pick 01 | shares compounds with Myeloid diff MLP | ER-HoxA9 myeloid progenitors, GFP/Mac1 double-positive flow | calls only | 2,300 tested, 2% active | AID 651706, 2012;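 active means share of green or green-and-red cells above 9 and 9% in run 1 or 4 and 3% in run 2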
GFP autofluor: compound fluorescence in myeloid differentiation counter-screen; fluorescence response, % (concentration not given with the values); ER-HoxA9 myeloid progenitors, no estrogen, GFP autofluorescence flow cytometry; vehicle wells 0%, positive control 100%; shares compounds with Myeloid diff MLP; 2,300 tested, 7.4% active;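 active means over 5% cells positive for green fluorescent reporter, or over 2% positive for both it and APC stain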;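 further: range taken on the double positive population between DMSO and positive control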
* = called active by the depositor; i = inactive; . = no result shown. These entries were drawn from the full list.

SMILES	Myeloid diff MLP	DSG3 Ab inh	T cell HTS	Vif inh	Myeloid diff CP1	GFP autofluor
Cn1cc(C(=O)OCC(=O)NC2CCCCC2)c2ccccc21	i	110	347	-9	.	.
c1ccc(C2(NC3=NCCO3)CCCCC2)cc1	i	104	.	.	.	.
CCN(CC)C(=O)c1ccc(NC(=O)CNC(C)c2cccc3ccccc23)cc1 (stereo not given)	i	111	380	-6	.	.
CN1C(=O)C(=Cc2ccc(N3CCOCC3)o2)C(=O)N(C)C1=O	i	125	282	4	.	.
COC(=O)C1=C(c2cc3ccccc3s2)C[C@@H]2CC[C@H]1N2C(=O)NCC1CC1	i	105	511	-9	i	0
CC(N)Cc1c[nH]c2c1ccc1ccccc12 (stereo not given)	i	95	294	1	i	1
COC(=O)C1=C(c2ccc(Cl)c(C(F)(F)F)c2)C[C@@H]2CC[C@H]1N2C(=O)N1CCCC1	i	105	903	0	i	0
COC(=O)C1=C(c2ccc(F)cc2F)C[C@@H]2CC[C@H]1N2C(=O)N1CCCCC1	i	106	i	-1	.	.
CC[C@H]1C2C[C@H]3[C@@H]4N(C)c5ccccc5C45C[C@H](C2[C@H]5O)N3[C@@H]1O (stereo not given in full)	i	97	479	-16	.	.
O=C(Nc1ccc(F)cc1)N1Cc2ccccc2-n2nncc2C1	i	105	.	-1	.	.
CC(C)C1C(C#N)=C(N)Oc2c1c(=O)oc1ccccc21 (stereo not given)	i	104	.	-2	.	.
CNC(=O)Oc1cccc(-c2cn3cc(OC(=O)NC)ccc3n2)c1	i	80	563	3	.	.
CCOC(=O)c1c(C)n(Cc2ccc(F)cc2)c2ccc(O)cc12	i	96	120	-21	.	.
CCN(CC)C(=O)c1ccc2c(c1)C1C(Cl)C(Sc3ccccc3[N+](=O)[O-])CC1C(C(=O)O)N2 (stereo not given)	i	87	422	-5	.	.
CC1OC(OC2C=C3CCC4C(CCC5(C)C(c6ccc(=O)oc6)CCC45O)C3(C)CC2)C(O)C(OC2OC(CO)C(O)C(O)C2O)C1O (stereo not given)	.	96	.	-8	.	.
